We go through six molecules from ChEMBL document CHEMBL1125123, “Antimalarial activity of new water-soluble dihydroartemisinin derivatives. 3. Aromatic amine analogues” (J Med Chem, 1990).

SMILES strings stand for the structures. Converted amounts (≈) assume the structure as drawn.

Assay [1] has as its system Plasmodium falciparum. The assay can be described thus: Antimalarial activity against Plasmodium falciparum D6 Africa in human malaria. It counts as functional, organism-based. Put shortly: (§1)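 Compounds dissolved in DMSO and 70% ethanol, then diluted in RPMI 1640 with 10% human plasma and tested over 1.56–100 × 10⁻⁹ M. Parasites at 0.5% parasitemia and 1% hematocrit were exposed to compound for 24 h before ³H-hypoxanthine was added. Uptake was read by scintillation counting, and IC50 was derived by nonlinear regression of concentration-response data.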

The subject of assay [2] is Plasmodium falciparum. The assay can be described thus: Antimalarial activity against Plasmodium falciparum W-2 Indochina in human malaria. It counts as functional, organism-based. Summed up:
as §1

By IC50 is commonly meant the concentration at which inhibition is half-maximal. Low values mean higher potency, high ones lower potency. For the molecule `C[C@@H]1CC[C@H]2[C@](C)(Br)[C@@H](Nc3nccs3)O[C@@H]3O[C@@]4(C)CC[C@@H]1[C@]32OO4`, the IC50 with Plasmodium falciparum [1] turned out to be 0.91 ng/mL (≈ 2.04 nM); in the assay on Plasmodium falciparum [2], 0.21 ng/mL (≈ 0.472 nM).
For `C[C@@H]1CC[C@H]2[C@](C)(Br)[C@@H](Nc3ccccn3)O[C@@H]3O[C@@]4(C)CC[C@@H]1[C@]32OO4`, in that order: 7.72 ng/mL (≈ 17.6 nM) and 1.19 ng/mL (≈ 2.71 nM).
Regarding `C[C@@H]1CC[C@H]2[C@](C)(Br)[C@@H](Nc3cccc(F)c3)O[C@@H]3O[C@@]4(C)CC[C@@H]1[C@]32OO4`, the IC50 in the assay with Plasmodium falciparum [1] is 0.16 ng/mL (≈ 0.351 nM); with Plasmodium falciparum [2], under 0.16 ng/mL.
In the same order, the values of `C[C@@H]1CC[C@H]2[C@](C)(Br)[C@@H](Nc3ncccn3)O[C@@H]3O[C@@]4(C)CC[C@@H]1[C@]32OO4` are 26 ng/mL (≈ 59 nM) and 5.56 ng/mL (≈ 12.6 nM).
As to `C[C@@H]1CC[C@H]2[C@](C)(Br)[C@@H](Nc3ccccc3)O[C@@H]3O[C@@]4(C)CC[C@@H]1[C@]32OO4`, the values for the IC50 with Plasmodium falciparum [1] and in the assay on Plasmodium falciparum [2] were 3.42 ng/mL (≈ 7.8 nM) and 0.63 ng/mL (≈ 1.44 nM), respectively.
With `C[C@@H]1CC[C@H]2[C@@H](C)C(=O)O[C@@H]3O[C@@]4(C)CC[C@@H]1[C@]32OO4` [ARTEMISININ], in the assay on Plasmodium falciparum [1], half-maximal inhibition (IC50) was put at 0.56 ng/mL (≈ 1.98 nM).
